This is an account of results in ChEMBL document CHEMBL1138182, “Structure activity relationships of 5-, 6-, and 7-methyl-substituted azepan-3-one cathepsin K inhibitors” (J Med Chem, 2006).

For one data set, the target named is Cathepsin B (Homo sapiens, UniProt P07858). In words: Inhibition of human cathepsin B. The following applies: read-out: Ki app. Put shortly: (§1)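 Recombinant human enzyme with fluorogenic substrate, typically Cbz-Phe-Arg-AMC, in 100 mM sodium acetate pH 5.5 with 20 mM cysteine and 5 mM EDTA, at ambient temperature. Enzyme added last to inhibitor plus substrate. AMC fluorescence read at ex 360/em 460. Progress curves at variable inhibitor concentrations were fitted for Ki,app, by competitive velocity equation or slow-binding exponential.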

For data set [1], the target named is T1, Cathepsin K (Homo sapiens, UniProt P43235).
T1 sequence (P43235 whole entry): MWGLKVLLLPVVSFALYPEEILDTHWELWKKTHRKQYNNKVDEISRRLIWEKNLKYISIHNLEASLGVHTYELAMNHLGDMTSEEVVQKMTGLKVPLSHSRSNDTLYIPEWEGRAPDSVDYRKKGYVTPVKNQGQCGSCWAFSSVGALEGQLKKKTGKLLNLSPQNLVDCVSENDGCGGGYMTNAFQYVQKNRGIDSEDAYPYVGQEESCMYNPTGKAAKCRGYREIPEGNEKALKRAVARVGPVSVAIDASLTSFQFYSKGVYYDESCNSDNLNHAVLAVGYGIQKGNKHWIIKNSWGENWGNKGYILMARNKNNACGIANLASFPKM
In words: Inhibition of human cathepsin K. The following applies: read-out: Ki app.

Data set [2] addresses T2, Cathepsin K (Rattus norvegicus, UniProt O35186).
T2 sequence (O35186 whole entry): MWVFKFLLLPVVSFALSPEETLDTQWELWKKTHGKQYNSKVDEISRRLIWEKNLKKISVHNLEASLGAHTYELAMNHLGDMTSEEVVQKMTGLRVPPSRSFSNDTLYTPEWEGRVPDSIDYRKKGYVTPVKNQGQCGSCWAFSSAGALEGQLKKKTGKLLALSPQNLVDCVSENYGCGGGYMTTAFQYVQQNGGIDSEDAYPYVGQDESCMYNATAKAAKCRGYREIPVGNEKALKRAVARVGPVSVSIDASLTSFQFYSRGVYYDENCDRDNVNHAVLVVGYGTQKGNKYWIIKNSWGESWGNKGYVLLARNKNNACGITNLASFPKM
In words: Inhibition of rat cathepsin K. The following applies: read-out: Ki app. Put shortly:
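Recombinant enzyme; fluorogenic peptide substrate (typically Cbz-Phe-Arg-AMC) in 100 mM sodium acetate pH 5.5 with 20 mM cysteine and 5 mM EDTA, ambient temperature. Reaction started by adding enzyme to inhibitor plus substrate at variable inhibitor concentrations; AMC fluorescence (ex 360, em 460 nm) followed as progress curves. Ki,app obtained by fitting to the competitive velocity equation or the slow-binding progress-curve equation.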

The target of another data set is Cathepsin S (Homo sapiens, UniProt P25774). Briefly: Inhibition of human cathepsin S. The following applies: read-out: Ki app.
Sequence of Cathepsin S (P25774 whole entry): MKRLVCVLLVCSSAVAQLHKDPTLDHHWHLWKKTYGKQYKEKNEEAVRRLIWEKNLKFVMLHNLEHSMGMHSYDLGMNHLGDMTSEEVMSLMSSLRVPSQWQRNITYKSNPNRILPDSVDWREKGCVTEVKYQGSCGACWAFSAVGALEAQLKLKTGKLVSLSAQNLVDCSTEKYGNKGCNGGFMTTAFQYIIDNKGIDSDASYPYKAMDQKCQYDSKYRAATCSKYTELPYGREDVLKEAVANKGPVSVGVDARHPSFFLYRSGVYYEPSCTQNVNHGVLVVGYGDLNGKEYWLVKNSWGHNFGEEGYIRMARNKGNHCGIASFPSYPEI
The nature of data set [3]: Permeability in MDCK cells at 10 uM. It counts as ADME, cell-based, Canis lupus familiaris. Conditions: dog, read-out: permeability. A digest of the protocol:
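MDCK cells at passage 60-80, grown in MEM + 10% FBS at 37 °C, 5% CO2, seeded on Transwells and assayed 3 days after seeding. After ~1 h equilibration in HBSS with 25 mM glucose and 25 mM HEPES, 10 µM compound (1% DMSO final) was added apically. Basolateral concentration measured by LC/MS/MS over 3600 s, Papp calculated, duplicates, propranolol and mannitol controls.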

Data set [4] can be described thus: Oral bioavailability in Sprague-Dawley rat. It counts as ADME, organism-based. The following applies: in vivo. Put shortly: (§2)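 Male Sprague-Dawley rats, n = 3, iv/po crossover. Dosed iv as a 1-2 mg/kg 0.5-h infusion through an indwelling femoral vein catheter, then 2-4 mg/kg oral gavage 2 days later. Vehicle: aqueous, <2% DMSO, <20% hydroxypropyl-β-cyclodextrin. Tail-vein plasma sampled at timed intervals, measured by LC/MS/MS (LLOQ 1.0-10 ng/mL). Noncompartmental analysis.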

The nature of data set [5]: Volume of distribution in iv dosed Sprague-Dawley rat. It counts as ADME, organism-based. The following applies: in vivo, read-out: Vdss. Put shortly: as §2
Data set [6] is described as follows: Half life in iv dosed Sprague-Dawley rat. It counts as ADME, organism-based. Conditions: in vivo. A digest of the protocol: as §2
Data set [7] in a line: Clearance in iv dosed Sprague-Dawley rat. It counts as ADME, organism-based. The following applies: in vivo. Put shortly:
as §2

In the next data set the test system is Osteoclast. In words: Effect on collagen […] in osteoclast bone resorption assay. It counts as functional, cell-based. Conditions: Homo sapiens. Put shortly: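 Human osteoclastoma-derived osteoclasts on bovine cortical bone slices, incubated 48 h with a range of compound concentrations. Type-I collagen C-telopeptide release measured by ELISA.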

Data set [8] is described as follows: Permeability in artificial membrane. It counts as ADME, cell membranes. Conditions: PAMPA; read-out: permeability. A general note: In PAMPA a lipid-coated filter parts donor from acceptor wells.
The nature of data set [9]: Protein binding in plasma. It counts as ADME, cell-free. The following applies: rat, read-out: PPB (converted). A digest of the protocol: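 Rat plasma; binding determined by equilibrium dialysis or ultrafiltration.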
The nature of data set [10]: Oral bioavailability in cynomolgus monkey. It counts as ADME, organism-based, Macaca fascicularis. Conditions: in vivo. Put shortly: (§3)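 Cynomolgus monkeys (male, n = 3) in an iv × po crossover. Dosed by 1-h iv infusion of 1-2 mg/kg via temporary saphenous vein catheter, then 2-4 mg/kg oral gavage 7 days later. Vehicle: aqueous <2% DMSO, <20% hydroxypropyl-β-cyclodextrin. Femoral-vein plasma measured by LC/MS/MS, LLOQ 1.0-10 ng/mL. Parameters by noncompartmental methods.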

A short description of data set [11]: Volume of distribution in iv dosed cynomolgus monkey. It counts as ADME, organism-based, Macaca fascicularis. The following applies: in vivo, read-out: Vdss. A digest of the protocol:
as §3

Data set [12] in a line: Clearance in iv dosed cynomolgus monkey. It counts as ADME, organism-based, Macaca fascicularis. Conditions: in vivo. A digest of the protocol:
as §3

Data set [13] can be described thus: Half life in iv dosed cynomolgus monkey. It counts as ADME, organism-based, Macaca fascicularis. Conditions: in vivo. Put shortly: as §3
The target in another data set is T3, Cathepsin L2 (Homo sapiens, UniProt O60911).
T3 sequence (O60911 whole entry): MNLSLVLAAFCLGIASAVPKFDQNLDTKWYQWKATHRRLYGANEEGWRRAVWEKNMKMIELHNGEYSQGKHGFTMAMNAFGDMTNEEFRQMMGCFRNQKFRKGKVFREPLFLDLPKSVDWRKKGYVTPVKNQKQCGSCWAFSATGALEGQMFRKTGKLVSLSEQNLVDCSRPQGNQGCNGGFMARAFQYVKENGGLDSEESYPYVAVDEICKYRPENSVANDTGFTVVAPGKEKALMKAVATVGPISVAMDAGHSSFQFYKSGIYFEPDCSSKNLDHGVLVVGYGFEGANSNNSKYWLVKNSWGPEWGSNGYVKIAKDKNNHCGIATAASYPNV
Briefly: Inhibition of human cathepsin V. Conditions: read-out: Ki app. Put shortly: as §1

SMILES strings stand for the structures.

`CC(C)C[C@H](NC(=O)c1cc2ccccc2o1)C(=O)N[C@H]1C(=O)CN(S(=O)(=O)c2ccccn2)CC[C@@H]1C`: the Ki at Cathepsin B is greater than 1000 nM; at Cathepsin K [1], 19 nM.
Turning to `CC(C)C[C@H](NC(=O)c1cc2ccccc2o1)C(=O)N[C@@H]1C(=O)CN(S(=O)(=O)c2ccccn2)CC[C@H]1C`, the results for the Ki at Cathepsin B and on Cathepsin K [1] were greater than 1000 nM and 1.5 nM, respectively.
For `CC(C)C[C@H](NC(=O)c1cc2ccccc2o1)C(=O)N[C@H]1CC[C@H](C)N(S(=O)(=O)c2ccccn2)CC1=O`, the Ki at Cathepsin K [2] came to 680 nM; on Cathepsin S it was 42 nM.
Turning to `CC(C)C[C@H](NC(=O)c1cc2ccccc2o1)C(=O)N[C@@H]1CC[C@H](C)N(S(=O)(=O)c2ccccn2)CC1=O`, the results for the Ki at Cathepsin K [2] and on Cathepsin S were 790 nM and 110 nM, respectively.
As for `CC(C)C[C@H](NC(=O)c1cc2ccccc2o1)C(=O)N[C@@H]1C[C@@H](C)CN(S(=O)(=O)c2ccccn2)CC1=O`, the Ki is 30 nM on Cathepsin K [1], greater than 1000 nM at Cathepsin K [2] and 300 nM at Cathepsin S.
In general, bioavailability refers to the share of a dose that reaches the circulation, judged against a reference dose that is usually intravenous. Broadly, the half-life is the time needed for the level to fall by half in the phase considered. The term clearance denotes a measure of how efficiently the substance is removed, as volume per time. The IC50 is the concentration at which inhibition is half-maximal. Regarding `CC(C)C[C@H](NC(=O)c1cc2ccccc2o1)C(=O)N[C@H]1C[C@H](C)CN(S(=O)(=O)c2ccccn2)CC1=O`, the Papp at 10 µM in data set [3] amounted to 49 ×10⁻⁶ cm/s. In data set [4], the bioavailability was determined as 26.2%. Further, the Vd in data set [5] worked out at 1.46 L/kg. The compound also showed a half-life in data set [6] of 51.6 min. The clearance in data set [7] was 34.4 mL/min/kg. Besides, the figures for the Ki at Cathepsin K [1], at Cathepsin K [2] and at Cathepsin S were 0.14 nM, 73 nM and 5.8 nM, respectively. In the data set on Osteoclast, the half-inhibitory concentration (IC50) came out at 35 nM. Further, the Papp in data set [8] worked out at 56 ×10⁻⁶ cm/s. Further, in data set [9], the fraction unbound is 0.044.
As to `CC(C)C[C@H](NC(=O)c1cc2ccccc2o1)C(=O)N[C@H]1CC[C@@H](C)N(S(=O)(=O)c2ccccn2)CC1=O` [RELACATIB], the bioavailability was determined as 27.6% in [10] and 89.4% in data set [4]. Moreover, the Vd was 0.95 L/kg in data set [11] and 1.79 L/kg in data set [5]. For the same compound, the Papp at 10 µM in [3] worked out at 47 ×10⁻⁶ cm/s. Further, the half-life amounted to 109 min in data set [6] and 168 min in [13]. In addition, the Ki amounted to 13 nM on Cathepsin B, 8 nM at Cathepsin K [2], 1.6 nM at Cathepsin S and 0.063 nM on Cathepsin L2. Further, the clearance in data set [7] worked out at 19.5 mL/min/kg; in [12], 11.7 mL/min/kg. In the data set on Osteoclast, the IC50 worked out at 22 nM. Further, in [8], the Papp turned out to be 47 ×10⁻⁶ cm/s. The fraction unbound in [9] was 0.032.
Regarding `CC(C)C[C@H](NC(=O)c1cc2ccccc2o1)C(=O)N[C@@H]1C(=O)CN(S(=O)(=O)c2ccccn2)CC[C@@H]1C`, in [3], the Papp at 10 µM came out at 55 ×10⁻⁶ cm/s. For the same compound, the bioavailability in data set [4] was less than 5.4%. For the same compound, the Vd in data set [5] came out at 4.7 L/kg. The half-life in [6] came out at 58.5 min. The results for the Ki at Cathepsin B and at Cathepsin K [1] were 32 nM and 0.0099 nM, respectively. The clearance in data set [7] stood at 80.5 mL/min/kg. In the data set on Osteoclast, this compound registered an IC50 of 20 nM. In [8], the Papp is 68 ×10⁻⁶ cm/s. Further, in [9], the fraction unbound was 0.053.
On to `CC(C)C[C@H](NC(=O)c1cc2ccccc2o1)C(=O)N[C@H]1C[C@@H](C)CN(S(=O)(=O)c2ccccn2)CC1=O`, for which the Ki at Cathepsin K [1] is 29 nM; on Cathepsin K [2], greater than 1000 nM; on Cathepsin S, 350 nM.
Consider `CC(C)C[C@H](NC(=O)c1cc2ccccc2o1)C(=O)N[C@H]1C(=O)CN(S(=O)(=O)c2ccccn2)CC[C@H]1C`, for which the Ki on Cathepsin B is greater than 1000 nM; on Cathepsin K [1], 42 nM.
Take `CC(C)C[C@H](NC(=O)c1cc2ccccc2o1)C(=O)N[C@@H]1C[C@H](C)CN(S(=O)(=O)c2ccccn2)CC1=O`: the Ki was 4.5 nM on Cathepsin K [1], 660 nM on Cathepsin K [2] and 8.3 nM on Cathepsin S.
`CC(C)C[C@H](NC(=O)c1cc2ccccc2o1)C(=O)N[C@H]1CCCN(S(=O)(=O)c2ccccn2)CC1=O` had a bioavailability in [10] of 7.3%. Also, the Vd in [11] turned out to be 0.72 L/kg. Further, the Papp at 10 µM in data set [3] was 57 ×10⁻⁶ cm/s. The clearance in data set [12] is 13.9 mL/min/kg. The 50% inhibitory concentration (IC50) in the data set with Osteoclast came out at 63 nM. The half-life in data set [13] came to 36.5 min. For the same compound, the Ki at Cathepsin L2 was 1.8 nM. In data set [8], the Papp stood at 53 ×10⁻⁶ cm/s. Besides, the fraction unbound in data set [9] is 0.03.
Consider `CC(C)C[C@H](NC(=O)c1cc2ccccc2o1)C(=O)N[C@@H]1CC[C@@H](C)N(S(=O)(=O)c2ccccn2)CC1=O`, for which the figures for the Ki at Cathepsin K [2] and on Cathepsin S were 430 nM and 92 nM, respectively.
